Active and inactive are the calls of the source. The rule behind the calls is not given here.

In series [1] the test system is HCT-8. As to the kind of experiment: Induction of nitric oxide release in human HCT8 cells at 100 uM incubated for 150 mins by Griess assay. The format is functional, cell-based. Summed up: (§1)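 Cells (1 × 10^6/well) treated in triplicate with compound at 100 µM for 150 min. Lysates mixed with Griess reagent for 10 min at 37 °C and read at 540 nm. Nitrite quantified from a sodium nitrite standard curve; 0.4% DMSO-treated cells served as background. Mean ± SD of three experiments.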
On the technique in general: Nitrite, measured by Griess reagent, commonly stands in for NO production.

In series [2] the test system is Mus musculus. As to the kind of experiment: Toxicity in ICR mouse assessed as mouse mortality incidence at 0.60 x 10^3 to 2.38 x 10^3 umol/kg administered as single dose via oral gavage measured up to 14 days post treatment. The class given is organism-based. The conditions noted are these: in vivo, 336 h. In a few lines:
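Adult ICR mice of either sex were randomised and given a single oral gavage dose of 500, 1000, 1500 or 2000 mg/kg in cremophor-EL/DMSO/PBS (1:1:8). Survival, behaviour, water and food intake, body weight and activity were monitored for up to 14 days. Body weights were taken on days 0, 7 and 14.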

Series [3] has as its system Mus musculus. The series is described as follows: Toxicity in nude BALB/c mouse xenografted with FU-resistant human HCT8 cells assessed as abnormal weight changes in lung at 17.8 to 35.7 umol/kg administered as via oral gavage daily for 21 days. The following applies: in vivo, 504 h. The format is organism-based, HCT-8. Summed up: (§2)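 Male BALB/c nude mice, 6-8 weeks old, inoculated s.c. in right flank with HCT-8/5-FU cells (2 × 10^6/mouse). Once tumors reached 180-200 mm3 (9-11 days post-implantation), mice were randomized and dosed by gavage daily for 21 consecutive days in cremophor-EL/DMSO/PBS (1:1:8) (vehicle alone 0.2 mL). Body weights recorded on day 1 and day 21. Organ size, color and weights were inspected for liver, kidney, lung and heart. n = 8 per group; mean ± SD.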
A general note: In xenograft studies the graft and the host belong to different species.

The test system of another series is CCD-841CoN. As to the kind of experiment: Induction of nitric oxide release in human CCD-841-CoN cells at 100 uM incubated for 150 mins by Griess assay. The format is functional, cell-based. Summed up:
as §1

A short description of series [4]: (§3) Antiproliferative activity against 5-FU resistant human HCT8 cells assessed as inhibition of cell proliferation at 1 uM after 72 hrs by MTT assay. The format is functional. The conditions noted are these: HCT-8, 72 h, read-out: GI. In a few lines:
(§4)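 Cells grown in DMEM with 10% FBS and exposed to compound at 1 µM for 72 h. Proliferation measured by MTT at 570 nm and expressed as % inhibition versus untreated cells. Mean ± SD of three independent experiments.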
A general note: Formazan colour is commonly taken as a measure of viable cells.

In series [5] the test system is Mus musculus. As to the kind of experiment: Toxicity in nude BALB/c mouse xenografted with FU-resistant human HCT8 cells assessed as body weight level at 59.4 umol/kg administered as via oral gavage daily for 21 days (reference value: 20.8 +/- 2.2 g). The conditions noted are these: in vivo, 504 h. The class given is organism-based, HCT-8. Summed up:
as §2

The test system of series [6] is Mus musculus. The series is described as follows: Toxicity in nude BALB/c mouse xenografted with FU-resistant human HCT8 cells assessed as abnormal weight changes in lung at 59.4 umol/kg administered as via oral gavage daily for 21 days. The class given is organism-based, HCT-8. The following applies: in vivo, 504 h. In a few lines: as §2
For series [7], the system named is HCT-8. As to the kind of experiment: Inhibition of P-gp protein expression in FU-resistant human HCT8 cells at 1 uM incubated for 24 hrs by Western blotting method. The format is functional, cell-based. In a few lines:
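Cells (1 x 10^6) grown 24 h in 6 cm dishes, then exposed in duplicate for 24 h to 0.25, 0.5 or 1 µM compound, with or without PTIO. Lysates (20 µg/lane) were run on 7.5% SDS-PAGE, blotted to PVDF and blocked in 5% milk. HRP secondaries with ECL detection; bands quantified by densitometry against β-actin or GAPDH. Three separate experiments, mean ± SD.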

The test system of series [8] is HCT-8. Described as §3. The format is functional. Summed up:
as §4

In the case of `CC1(C)CC[C@]2(C(=O)NCC(=O)OCC#CCOc3no[n+]([O-])c3S(=O)(=O)c3ccccc3)CC[C@]3(C)[C@H](C(=O)C=C4[C@@]5(C)C=C(C#N)C(=O)C(C)(C)[C@@H]5CC[C@]43C)[C@@H]2C1`, in the series with HCT-8 [1], the outcome was Active. Besides, the Activity result in the series on Mus musculus [2] and with Mus musculus [3] was “Non-toxic” each time. The outcome with CCD-841CoN was inactive. The inhibition of growth at 1 µM in [4] is over 90%.
With `COC(=O)[C@]12CCC(C)(C)C[C@H]1[C@H]1C(=O)C=C3[C@@]4(C)C=C(C#N)C(=O)C(C)(C)[C@@H]4CC[C@@]3(C)[C@]1(C)CC2` [BARDOXOLONE METHYL], the Activity in the series with Mus musculus [5] is listed as 16.7 g; with Mus musculus [6], “Non-toxic”. Moreover, in the series with HCT-8 [7], the inhibition result is “inactive”. The “growth inhibition (GI)” value with HCT-8 [8] is “Active”.

The values above are taken from ChEMBL document CHEMBL3414437, “Synthesis of CDDO-amino acid-nitric oxide donor trihybrids as potential antitumor agents against both drug-sensitive and drug-resistant colon cancer” (J Med Chem, 2015).
